HIV Rev-RRE inh = disrupts HIV-1 Rev binding to RRE RNA. inhibition, % at 8 µM. AID 704. 0.79% of 97,000 active. Rev peptide-RRE RNA binding, FRET. P05866;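 active = inhibition above the screen-wide mean plus 3 SD, cut at about 35% in these data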;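 also: 0% = median DMSO wells and 100% = median Neomycin B control wells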
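Test system – labelled RRE RNA duplex and labelled Rev peptide · Signal – fluorescein-to-Cy5 FRET, 480 nm excitation · Evaluation – % inhibition of FRET ratio versus controls · Benchmarks – DMSO low control, neomycin B high control · Incubation – 5 min RNA-compound premix plus 15 min binding step, 25 °C · Medium – HEPES pH 7.5 salt buffer with EDTA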
CYP2C19 act = increases human CYP2C19 enzyme activity. P33261. 96,000 tested, under 10 active. activation factor at 5 µM. recombinant CYP2C19, luciferin-H EGE luminescence; stronger effect = higher value; 0 = fully inhibited enzyme, 1 = untreated enzyme;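 active = activation factor of at least 2 at 5 µM in the primary screen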;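 also: 0 = wells with 2.5 mM tranylcypromine and 1 = vehicle-only wells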
CYP2C19 inhib = inhibitors of human CYP2C19. CYP2C19 Supersomes, luciferin-H EGE luminescence, 30 min. 21% of 96,000 active. inhibition, % at 5 µM. P33261;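 active = CYP2C19 inhibition above a set limit at 5 µM in the primary screen, cut at about 50% in these data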;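 also: plate controls were negative control wells for no effect and 2.5 mM tranylcypromine positive control for full effect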
Cav3 T inh = blocks human Cav3.2 T-type calcium channel; AID 449739; Cav3.2-expressing cells, Fluo-4 calcium fluorescence FDSS; stronger effect = lower value; 4% of 100,000 active; O95180; B-score at 10 µM;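 active = single-dose well whose peak fluorescence ratio is a statistical outlier from its plate by either plate-standardised score or position-corrected B-score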
CYP2C9 act = increases human cytochrome P450 2C9 activity; recombinant CYP2C9, luciferin-H conversion, luminescence; stronger effect = higher value; factor 1 = untreated enzyme, 0 = blocked; activation factor at 5 µM; 1.4% of 96,000 active; AID 1024;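 active = activation factor of 2 or more for CYP2C9 at a 5 µM dose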;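 also: 0 = sulfaphenazole-blocked wells and 1 = vehicle-only wells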
CYP2C9 inh = human CYP2C9 inhibition; CYP2C9 Supersomes, luciferin-H conversion, luminescence; inhibition, % at 5 µM; 20% of 96,000 active; AID 777;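 active = blocking of liver enzyme CYP2C9 beyond about 50% at 5 µM, limit read from the data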
Active calls of the source: *; nt = not tested or not shown. Only some compounds are listed: those with a hit (about 27% of all), similar ones and a draw of the others.

SMILES	HIV Rev-RRE inh	CYP2C19 act	CYP2C19 inhib	Cav3 T inh	CYP2C9 act	CYP2C9 inh
Cc1c(Cl)cccc1N(CC(=O)NC1CCCCC1)S(C)(=O)=O	nt	0.7	28	-0.37	0.3	70*
CCCCC(NC(=O)c1ccccc1)C(=O)OCC(=O)N1c2ccccc2Sc2ccccc21 (stereo unspecified)	4	0.6	44	-7.2*	0.1	94*
O=C(NC(Cc1ccccc1)C(=O)N1CCN(c2ccccn2)CC1)c1ccco1 (stereo unspecified)	3	0.8	21	1.5	0.9	10
COc1ccc(S(=O)(=O)N(C)CC(=O)O)c2ccccc12	6	0.9	8	-0.37	0.7	28
Cn1c(=O)cc(SCC(=O)NCCN2CCN(c3ccccc3F)CC2)c2cc(Cl)ccc21	6	0.7	33	-0.3	1.1	-14
CC(C)Cc1ccc(C#N)c(SCC(N)=O)n1	7	0.4	61*	0.86	0.7	26
COc1cc2cc(C(c3nnnn3C3CCCCC3)N(C)C3CCCCC3)c(=O)[nH]c2cc1OC (stereo unspecified)	nt	0.4	62*	-3.2	0.5	50*
CSCCC(NS(=O)(=O)c1ccc(Cl)cc1)C(=O)OCC(=O)N(C(C)C)C(C)C (stereo unspecified)	0	0.6	43	-3.4*	0.7	26
Cc1ccc(NCc2nc3ccccc3n2C)cc1	1	0	96*	-0.19	0.7	31
NS(=O)(=O)c1cc(C(=O)O)c(NCc2ccco2)cc1Cl	nt	nt	nt	-0.0054	nt	nt
CCOC(=O)N1CCN(C(=O)c2ccc3c(=O)n(Cc4ccccc4OC)c(=S)[nH]c3c2)CC1	5	0.7	32	-1.2	0.7	35
O=C(CSc1nnnn1-c1ccccc1)CSc1nnnn1-c1ccccc1	8	0	98*	-0.029	0.3	72*
O=C(c1oc2ccccc2c1CSCc1ccccc1)N1CCN(c2ncccn2)CC1	1	0.4	62*	-4.1	0.2	80*
CNC(=O)c1sccc1SCc1ccc(Cl)cc1Cl	7	0.2	75*	-2.4	0.6	38
CCCOc1ccc2[nH]cc(C(=O)O)c(=O)c2c1	11	0.9	14	-0.98	1	-1
CC(C)C(=O)NC(=S)Nc1ccccc1C(=O)Nc1ccccc1	-2	1	4	0.93	1	5
CNC(=O)c1ccc(N(Cc2ccccc2C)S(C)(=O)=O)cc1	4	0.4	57*	1	0.6	43
CCC/S(CC1CC1(Cl)Cl)=N\S(=O)(=O)c1ccc(C)cc1 (stereo unspecified)	4	0.9	5	1	1	-3
CS(=O)(=O)NCCSCc1c(Cl)cccc1Cl	8	0.7	26	-0.65	0.4	63*
CCOC(=O)C1C(=O)CC(C)(O)C(C(=O)OCC)C1c1cccc(OC(F)(F)C(F)F)c1 (stereo unspecified)	nt	0.1	86*	nt	0.1	90*
O=[N+]([O-])c1cc(/C=N/O)ccc1Sc1ccccc1	11	0.9	11	-3.3	0.3	67*
CN(C)c1ccc(C(CC(=O)O)NC(=O)c2ccc(Cl)cc2)cc1 (stereo unspecified)	2	0.9	14	nt	1	3
O=C(Nc1cccnc1)Nc1ccccc1Cl	10	1	-4	-0.13	1.1	-10
O=C(N(c1ccccc1)c1ccccc1)n1ccnc1	nt	nt	nt	0.027	nt	nt
Cc1ccc(C)c(CN2C(=O)C3(OCCCO3)c3ccccc32)c1	10	0.5	52*	-1.4	0.3	72*
SMILES	HIV Rev-RRE inh	CYP2C19 act	CYP2C19 inhib	Cav3 T inh	CYP2C9 act	CYP2C9 inh
CCOC(=O)C(NC(=O)c1ccc(OC)cc1)(OCC1(CC)COC1)C(F)(F)F (stereo unspecified)	7	0.6	38	0.3	0.4	63*
CCOc1ccc(N2C(=O)CC(N3CCC(NC(=O)Nc4ccccc4)CC3)C2=O)cc1 (stereo unspecified)	7	0.1	90*	1.4	0.4	59*
CCOc1ccc2nc3c(cc2c1)CN(CCCO)C(=NCCOC)S3	6	0.3	67*	0.97	0.2	83*
CC1=N/C(=C/c2ccc([N+](=O)[O-])cc2)C(=O)N1c1ccc(Cl)cc1Cl	12	0.7	32	0.28	0.8	19
N#Cc1ccccc1NC(=O)COC(=O)CSc1nc2ccccc2o1	-4	0.9	13	nt	0.7	28
Cc1ccc(NC(=O)CSc2ncn(-c3ccccc3)n2)cc1C	2	nt	nt	-2	nt	nt
O=C1CN(C(=O)COC(=O)c2ccccc2NC(=O)c2ccco2)c2ccccc2N1	-1	0.6	38	-0.17	0.2	76*
CC#CCN(CC#CC)S(=O)(=O)c1ccc(-n2cnnn2)c(OC)c1	9	0.2	84*	-0.012	0.9	13
CC(C)CCNC(=O)C1CCC(=O)N1C(C)C (stereo unspecified)	8	1.2	-20	0.24	1.2	-16
CCOC(=O)c1c(-c2ccc(C)s2)csc1NC(=O)c1cccs1	10	1.2	-17	0.17	0.9	10
CC(C)(C)c1ccc(C(=O)c2c[nH]c(C(=O)NCCCN3CCOCC3)c2)cc1	12	0.9	8	0.69	1	-1
COc1ccc(S(=O)(=O)n2ccc(-c3ccc(OCCN(C)c4ccccn4)cc3)n2)cc1	15	0.7	26	-2.7	0.4	57*
Cc1onc(-c2ccccc2)c1C(=O)Nc1cc(C(F)(F)F)ccc1N1CCOCC1	11	0.4	65*	-5.9*	0.4	56*
O=[N+]([O-])c1ccc(Sc2nnnn2-c2ccccc2)c(Cl)c1	1	0	98*	-2	0.3	68*
COc1ccc(C(c2c[nH]c3ccccc23)c2c[nH]c3ccccc23)cc1O	6	0.1	95*	-0.048	0	100*
N#Cc1ccc(Cl)cc1NC(=O)COC(=O)c1ccc(S(=O)(=O)N2CCCC2)cc1	-1	1	-3	0.47	1	0
CC(C)(C)c1nn(-c2ccccc2)c2[nH]c(=O)c(CNCc3ccco3)cc12	8	0.7	28	0.23	0.4	62*
CCOc1ccc(C2C(C(=O)c3cccs3)=C(O)C(=O)N2CCCn2ccnc2)cc1 (stereo unspecified)	7	0.8	16	nt	0.3	73*
CCN(CC)CCn1c(NCc2cccc(OC)c2)nc2ccccc21	4	0.7	32	0.38	1	0
CCN(CC)S(=O)(=O)c1ccc(C)c(C)c1	4	0.2	82*	0.055	3.4*	-237
COc1ccc(OC)c(-n2c(-c3cc(-c4ccc(F)cc4)n[nH]3)n[nH]c2=S)c1	5	0.6	35	0.57	1.1	-11
NC(=S)N/N=C/c1ccccc1OCc1cccc(Cl)c1	1	0.8	21	-0.087	0.9	10
c1ccc(C(c2nnnn2C2CCCCC2)N2CCc3ccccc3C2)nc1 (stereo unspecified)	10	0.8	24	-0.03	1	0
O=C(c1ccc(Cn2cc([N+](=O)[O-])cn2)o1)N1N=C(C(F)F)CC1(O)C(F)F (stereo unspecified)	8	0.6	38	0.034	0.4	62*
O=C(CSc1nnc(-c2cccnc2)n1-c1ccccc1)Nc1ccc2c(c1)OCO2	1	1.1	-6	1.3	0.9	11

Source: PubChem
